Data on eight compounds can be found in ChEMBL document CHEMBL4732217, “Design, synthesis, biological evaluation, and docking studies of novel (imidazol-5-yl)pyrimidine-based derivatives as dual BRAF/p38α inhibitors” (Eur J Med Chem, 2021).

The structures appear in SMILES notation.

In assay [1] the target is T1, Mitogen-activated protein kinase 14 (Homo sapiens, UniProt Q16539). Put plainly: Inhibition of p38 alpha (unknown origin) at 10 uM using Ser/Thr 15 as substrate incubated for 1 hr in presence of ATP by Z'-Lyte assay relative to control. The procedure, abridged: (§1)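 Run by a commercial kinase profiling service at 100 µM ATP. Single-point screening was followed by 5-point titration (1 nM, 10 nM, 100 nM, 1 µM, 10 µM) for IC50.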

Assay [2] in a line: Cytotoxicity against human IOSE-80PC cells assessed as reduction in cell viability incubated for 24 hrs by MTT assay. It counts as cell-based, IOSE80pc. A digest of the protocol:
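Human ovarian epithelial IOSE-80PC cells grown in RPMI 1640 with FBS and penicillin-streptomycin, seeded at 1 × 10⁵/mL, exposed to a range of compound concentrations in 5-dose mode. Viability read by MTT; IC50 derived.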

Assay [3] is described as follows: Selectivity index, ratio of IC50 for human IOSE-80PC cells to IC50 for human LOX IMVI cells. A digest of the protocol:
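IC50 against IOSE-80PC normal ovarian epithelial cells (MTT, 5-dose) divided by IC50 against LOX-IMVI melanoma cells (MTT, 24 h compound exposure, means of duplicate experiments ± S.D.).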

Assay [4] relates to LOX IMVI. Put plainly: cells. It is filed as functional, cell-based. The following applies: Homo sapiens, 24 h.
Assay [5] concerns Serine/threonine-protein kinase B-raf (Homo sapiens), P15056 [V600E]. Put plainly: Inhibition of BRAF V600E mutant (unknown origin) at 10 uM using Ser/Thr 03 as substrate after 1 hr in presence of ATP by Z'-LYTE assay relative to control. A digest of the protocol:
as §1

Assay [6] concerns the target T2, Serine/threonine-protein kinase B-raf (Homo sapiens, UniProt P15056, V600E). Put plainly: Inhibition of BRAF V600E mutant (unknown origin) preincubated for 20 mins followed by 33P-ATP addition and measured after 2 hrs by HotSpot kinase assay.
Assay [7] is described as follows: Inhibition of LPS stimulated TNF-alpha production in mouse RAW264.7 macrophages at 10 uM preincubated for 1 hr followed by LPS stimulation and measured after 24 hrs by EIA relative to control. It is filed as functional. Particulars: time 25 hrs. The procedure, abridged: (§2)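 RAW 264.7 macrophages plated at 2 × 10⁵ cells per well and left overnight. Pretreated 1 h with compound, then stimulated 24 h with lipopolysaccharide. TNF-α in culture supernatant measured by EIA. BAY 11-7082 reference tested at 0.5, 1.0, 5.0 and 10.0 µM. Values are means ± S.D.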

For assay [8], the target named is T1, Mitogen-activated protein kinase 14. Put plainly: Potency index, ratio of PP2 IC50 to compound IC50 for inhibition of P38 alpha (unknown origin).
In assay [9] the test system is RAW264.7. Put plainly: Potency index, ratio of BAY 11-7082 IC50 to compound IC50 for inhibition of LPS stimulated TNF-alpha production in mouse RAW264.7 macrophages. It counts as functional.
Assay [10] addresses T2, Serine/threonine-protein kinase B-raf. Put plainly: Inhibition of BRAF V600E mutant (unknown origin) using Ser/Thr 03 as substrate after 1 hr in presence of ATP by Z'-LYTE assay.
The nature of assay [11]: Inhibition of LPS stimulated TNF-alpha production in mouse RAW264.7 macrophages at 1 uM preincubated for 1 hr followed by LPS stimulation and measured after 24 hrs by EIA relative to control. It is filed as functional. The following applies: time 25 hrs. The procedure, abridged:
as §2

Assay [12] is described as follows: Inhibition of LPS stimulated TNF-alpha production in mouse RAW264.7 macrophages preincubated for 1 hr followed by LPS stimulation and measured after 24 hrs by EIA. It is filed as functional. The procedure, abridged:
as §2

Assay [13] concerns Serine/threonine-protein kinase B-raf (Homo sapiens), P15056 [V600E]. Put plainly: Potency index, ratio of staurosporine IC50 to compound IC50 for inhibition of BRAF V600E mutant (unknown origin).
Assay [14] has as its target T1, Mitogen-activated protein kinase 14. Put plainly: Inhibition of p38 alpha (unknown origin) using Ser/Thr 15 as substrate incubated for 1 hr in presence of ATP by Z'-Lyte assay.

Chain of Serine/threonine-protein kinase B-raf (Homo sapiens), P15056 [V600E] (P15056 whole entry V600E): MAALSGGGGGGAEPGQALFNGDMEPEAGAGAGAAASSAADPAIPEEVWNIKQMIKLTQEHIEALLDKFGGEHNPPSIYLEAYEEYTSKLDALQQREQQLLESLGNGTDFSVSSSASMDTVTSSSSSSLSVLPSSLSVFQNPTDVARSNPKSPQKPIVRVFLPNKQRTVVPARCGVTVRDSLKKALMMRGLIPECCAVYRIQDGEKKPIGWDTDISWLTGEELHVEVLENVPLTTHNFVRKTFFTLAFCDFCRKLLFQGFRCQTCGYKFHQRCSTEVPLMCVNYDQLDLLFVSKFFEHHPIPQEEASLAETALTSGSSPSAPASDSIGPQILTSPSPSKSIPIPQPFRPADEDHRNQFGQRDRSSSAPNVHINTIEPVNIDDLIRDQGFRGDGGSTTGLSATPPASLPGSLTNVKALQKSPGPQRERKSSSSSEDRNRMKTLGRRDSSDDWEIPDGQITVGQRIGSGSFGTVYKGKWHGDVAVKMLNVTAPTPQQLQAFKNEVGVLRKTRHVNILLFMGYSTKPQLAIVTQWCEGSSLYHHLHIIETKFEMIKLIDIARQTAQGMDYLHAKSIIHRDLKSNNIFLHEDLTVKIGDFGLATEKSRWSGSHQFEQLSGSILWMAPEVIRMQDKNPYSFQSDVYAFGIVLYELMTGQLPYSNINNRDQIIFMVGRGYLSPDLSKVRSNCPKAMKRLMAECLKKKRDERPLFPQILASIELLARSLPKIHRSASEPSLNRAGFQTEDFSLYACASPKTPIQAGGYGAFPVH
T2 sequence (P15056 2-766 V600E limits assumed): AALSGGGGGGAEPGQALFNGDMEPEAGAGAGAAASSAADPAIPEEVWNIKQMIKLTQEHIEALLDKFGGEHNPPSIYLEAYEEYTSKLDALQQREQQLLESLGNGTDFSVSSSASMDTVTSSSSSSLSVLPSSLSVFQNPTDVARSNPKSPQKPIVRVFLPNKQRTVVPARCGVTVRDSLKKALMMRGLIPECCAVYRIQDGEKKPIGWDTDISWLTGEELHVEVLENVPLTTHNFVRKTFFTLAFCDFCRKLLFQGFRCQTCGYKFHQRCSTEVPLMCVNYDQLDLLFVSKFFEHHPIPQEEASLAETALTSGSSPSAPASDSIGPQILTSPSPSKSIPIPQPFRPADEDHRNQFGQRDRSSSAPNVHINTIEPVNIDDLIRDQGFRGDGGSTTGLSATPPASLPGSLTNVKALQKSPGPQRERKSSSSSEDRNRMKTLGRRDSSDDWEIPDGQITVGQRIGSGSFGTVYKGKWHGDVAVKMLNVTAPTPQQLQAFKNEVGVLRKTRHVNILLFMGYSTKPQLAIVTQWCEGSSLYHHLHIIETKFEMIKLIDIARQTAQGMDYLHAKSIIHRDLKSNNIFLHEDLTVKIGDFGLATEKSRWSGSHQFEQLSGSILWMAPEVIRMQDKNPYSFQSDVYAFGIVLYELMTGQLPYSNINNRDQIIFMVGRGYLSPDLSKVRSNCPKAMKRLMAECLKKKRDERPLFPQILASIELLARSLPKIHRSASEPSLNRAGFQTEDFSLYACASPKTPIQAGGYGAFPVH
T1 sequence (Q16539 whole entry): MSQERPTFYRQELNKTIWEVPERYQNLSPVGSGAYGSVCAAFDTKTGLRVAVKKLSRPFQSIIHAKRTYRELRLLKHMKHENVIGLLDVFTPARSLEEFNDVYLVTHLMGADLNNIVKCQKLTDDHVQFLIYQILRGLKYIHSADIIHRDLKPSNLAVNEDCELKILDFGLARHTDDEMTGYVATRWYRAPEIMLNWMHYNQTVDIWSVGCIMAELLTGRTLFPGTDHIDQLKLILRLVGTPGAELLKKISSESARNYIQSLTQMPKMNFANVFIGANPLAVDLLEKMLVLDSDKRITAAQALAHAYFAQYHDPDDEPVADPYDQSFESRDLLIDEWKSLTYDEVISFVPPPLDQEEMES

With `COc1cc(-c2nc(-c3ccccc3)[nH]c2-c2ccnc(NCCCNS(=O)(=O)c3ccc(C(F)(F)F)cc3)n2)ccc1Cl`, the values for the inhibition in assay [1] and in assay [5] were 18.9% and 55.9%, respectively. Also, the 50% inhibitory concentration (IC50) in assay [2] was above 10 µM; in assay [4], 1780 nM. In addition, the Ratio IC50 in assay [3] is above 5.62.
In turn, `O=S(=O)(NCCNc1cc(-c2[nH]c(-c3ccccc3)nc2-c2cccc(O)c2)ccn1)c1ccc(O)cc1` gave an IC50 in assay [6] of 32 nM.
As for `O=S(=O)(NCCCNc1nccc(-c2[nH]c(-c3ccccc3)nc2-c2ccc(Cl)c(O)c2)n1)c1ccc(F)cc1`, the inhibition in [1] worked out at 85.5%; in assay [5] it was 97.1%. Also, the IC50 in assay [2] was above 10 µM; in [4] it was 2300 nM. Moreover, in [3], the Ratio IC50 was above 4.35.
For the compound `O=S(=O)(NCCCNc1nccc(-c2[nH]c(-c3ccccc3)nc2-c2ccc(F)c(O)c2)n1)c1ccc(O)cc1`, the inhibition at 10 µM in assay [7] is 96.4%. Also, the inhibition came out at 92.8% in [1] and 101% in assay [5]. For the same compound, the figures for the Ratio IC50 in assay [8], in assay [9] and in [13] were 49.8, 53.8 and 12.7, respectively. Moreover, the IC50 in [10] amounted to 2.49 nM; in [4] it was 13900 nM; in assay [12], 96.3 nM; in [14] it was 85 nM. Further, the inhibition at 1 µM in [11] worked out at 85.2%.
With `O=S(=O)(NCCCNc1nccc(-c2[nH]c(-c3ccccc3)nc2-c2ccc(F)c(O)c2)n1)c1ccc(C(F)(F)F)cc1`, the inhibition in assay [1] was 65.4%; in assay [5], 98.4%. The values for the 50% inhibitory concentration (IC50) in [2] and in assay [4] were above 10 µM and 2450 nM, respectively. Further, in assay [3], the Ratio IC50 is above 4.08.
`Cc1ccc(S(=O)(=O)/C=C/C#N)cc1` yielded an IC50 in [12] of 5180 nM.
For the compound `O=S(=O)(NCCCNc1nccc(-c2[nH]c(-c3ccccc3)nc2-c2ccc(Cl)c(O)c2)n1)c1ccccc1`, the figures for the inhibition in assay [1] and in assay [5] were 82.2% and 99.4%, respectively. Further, the IC50 in assay [2] is above 10 µM; in [10] it was 4.25 nM; in [4], 2630 nM. In addition, the Ratio IC50 in assay [3] is above 3.8.
For the compound `COc1cc(-c2nc(-c3ccccc3)[nH]c2-c2ccnc(NCCCNS(=O)(=O)c3cccc(F)c3)n2)ccc1F`, the inhibition was determined as 82.7% in [1] and 72.5% in assay [5]. In addition, the IC50 in assay [2] is above 10 µM; in assay [4], 900 nM. Further, in assay [3], the Ratio IC50 was above 11.1.

The term inhibition denotes the drop in the measured response relative to a control, in per cent. What is called IC50 is the concentration that gives 50% inhibition.
